AI-2 QS mod: modulates the Vibrio harveyi AI-2 quorum sensing system; Vibrio harveyi JMH597 AI-2 luminescence/OD600 ratio, 9 h; active compounds read low; strain lacks LuxN and CqsS sensors; 0 = neutral-control median; 300,000 tested, 0.4% active; activity change, % at 7.5 µM; in the data active means activity change below about -75%, passing the limit was not always enough; inconclusive means no clear call, values can overlap the other calls;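 further: luminescence divided by OD600 gain over 9 h not by final OD600 alone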
Mot1-301 SUMO: inhibitors of SUMOylation pathway: yeast Mot1-301 growth rescue | growth rescue, % at 18.8 µM | S. cerevisiae Mot1-301 growth rescue, ATP luminescence, 38.5C; percent above DMSO median, 100 means doubled | 320,000 tested, 1% active;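 active means every valid replicate shows activation above 250% relative to neutral control wells; inactive means the rest, any valid replicate at or below 250%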
KCC2 mod: modulators of human KCC2 chloride dependent transport | B-score of Tl+ flux slope (higher = more flux/activation; lower = inhibition) at 10 µM | KCC2 cells, thallium flux FluoZin-2 fluorescence | AID 1456 | 190,000 tested, 2.2% active;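 active means thallium flux slope and its plate-corrected score both differing from the plate sample mean at a set confidence after two filtering rounds, in either direction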;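 further: slope of fluorescence scaled to starting intensity during 10 to 20 s after thallium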
Target sequence (Q9H2X9 whole entry, looked up): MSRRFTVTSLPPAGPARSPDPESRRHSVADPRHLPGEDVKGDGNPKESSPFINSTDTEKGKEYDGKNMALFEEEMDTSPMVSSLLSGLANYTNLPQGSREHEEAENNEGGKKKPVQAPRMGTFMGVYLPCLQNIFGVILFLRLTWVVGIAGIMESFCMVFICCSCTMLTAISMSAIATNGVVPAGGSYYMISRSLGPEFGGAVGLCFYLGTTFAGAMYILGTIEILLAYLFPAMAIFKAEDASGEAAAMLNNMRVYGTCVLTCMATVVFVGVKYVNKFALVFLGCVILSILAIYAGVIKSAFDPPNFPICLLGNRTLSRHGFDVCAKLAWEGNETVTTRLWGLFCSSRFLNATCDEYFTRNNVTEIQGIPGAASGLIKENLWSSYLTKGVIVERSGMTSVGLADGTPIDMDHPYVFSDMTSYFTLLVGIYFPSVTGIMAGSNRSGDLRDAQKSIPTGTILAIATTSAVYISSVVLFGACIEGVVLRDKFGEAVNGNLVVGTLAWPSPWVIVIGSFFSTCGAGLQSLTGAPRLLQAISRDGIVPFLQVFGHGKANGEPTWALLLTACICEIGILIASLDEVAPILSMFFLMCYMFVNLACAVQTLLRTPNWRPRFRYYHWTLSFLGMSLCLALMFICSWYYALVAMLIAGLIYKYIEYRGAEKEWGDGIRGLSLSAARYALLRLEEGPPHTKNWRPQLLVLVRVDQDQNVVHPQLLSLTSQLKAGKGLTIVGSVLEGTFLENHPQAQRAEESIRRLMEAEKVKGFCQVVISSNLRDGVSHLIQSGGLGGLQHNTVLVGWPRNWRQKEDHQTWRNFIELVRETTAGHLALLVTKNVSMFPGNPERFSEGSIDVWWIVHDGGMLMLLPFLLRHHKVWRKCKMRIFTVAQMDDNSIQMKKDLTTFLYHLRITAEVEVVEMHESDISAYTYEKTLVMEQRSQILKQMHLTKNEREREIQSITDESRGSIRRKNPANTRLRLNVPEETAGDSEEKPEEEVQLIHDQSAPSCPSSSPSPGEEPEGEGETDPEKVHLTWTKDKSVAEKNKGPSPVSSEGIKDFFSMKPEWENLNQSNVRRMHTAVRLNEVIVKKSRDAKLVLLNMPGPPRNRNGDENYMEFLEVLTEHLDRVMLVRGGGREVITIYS
KCNQ1 block: blocks the human KCNQ1 potassium channel; P51787; 310,000 tested, 1.3% active; CHO-K1 KCNQ1, FluxOR thallium flux fluorescence; active compounds read high; AID 2642; B-score at 10 µM;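 active means compounds whose thallium flux B-score, printed positive for inhibition, exceeds three library SD while starting fluorescence stays within three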;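 further: channel opened by potassium depolarization with thallium stimulus after 20 min compound exposure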
hERG rescue: hERG (human) protection from proarrhythmic block; Q12809; 310,000 tested, 0.51% active; activation (rescue from dofetilide block), less the hit threshold, % at 10 µM; CHO-hERG, FluxOR thallium flux, dofetilide IC70 present;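 active means activation above the mean of controls blocked by dofetilide plus 5 SD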;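 further: thallium influx through hERG after potassium depolarization seen as dye fluorescence rise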
KCNQ1 pot: human KCNQ1 channel potentiation or activation | P51787 | CHO-K1 KCNQ1, thallium flux FluxOR fluorescence; active compounds read high | B-score at 10 µM | 310,000 tested, 0.35% active;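 active means fluorescence ratio B-score, a plate-corrected score, at least three library SD, with initial intensity B-score within 5 SD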
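Test system: CHO-K1 cells stably expressing KCNQ1 / Medium: assay buffer / Also added: depolarizing K+/Tl+ stimulus, K2SO4 and Tl2SO4 each 12.5 mM in 5x stock / Incubation: 90 min dye loading and 20 min compound exposure, both at room temperature / Signal: thallium influx via FluxOR fluorescence, kinetic imaging / Evaluation: B score of baseline-normalized fluorescence ratio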
KCC2 sec1: KCC2 (human) modulation, secondary assay; shares compounds with KCC2 mod; HEK293-KCC2, thallium flux, FluoZin2 fluorescence; active compounds read high; normalised thallium flux (F/F0 slope) at 10 µM; 3,700 tested, 15% active; AID 1713;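 active means thallium flux slope above the same plate's solvent-only control mean plus 3 SD; inconclusive means the two replicate wells disagree; inactive means no significant difference from solvent-only control wells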
KCC2 bumet counter: bumetanide-insensitive thallium flux in KCC2 cells with ouabain, counter-screen. HEK293-KCC2 + bumetanide/ouabain, thallium flux FluoZin2; active compounds read high. 3,700 tested, 49% active. shares compounds with KCC2 mod. normalized thallium flux at 10 µM;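 active means thallium entry rate above the same plate's blocked-transporter control wells by more than 3 SD; inconclusive means the two repeat wells disagree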;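 further: raw slope of fluorescence over initial fluorescence between 10 and 20 s after thallium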
KCC2 secondary2: KCC2 (human) modulation, second secondary assay. normalized thallium flux at 10 µM. 3,700 tested, 23% active. HEK293-KCC2, thallium flux FluoZin2 fluorescence; actives lie on both sides; F/F0 rise rate, 10–20 s post-thallium. AID 1715. shares compounds with KCC2 mod;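 active means thallium flux slope more than 3 SD above or below the plate's solvent-only control mean, mostly below; inconclusive means the two repeat wells disagreed; inactive means no significant shift from solvent-only controls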
HEK counter1: parental HEK flux effect, counter-screen. shares compounds with KCC2 mod. HEK293 parental cells, thallium flux FluoZin2, ouabain; baseline-ratio fluorescence slope, 10–20 s after thallium. thallium flux rate (normalised fluorescence) at 10 µM. 3,700 tested, 46% active. AID 1716;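 active means thallium flux rate significantly above the same plate's solvent-only control wells, beyond their mean plus 3 SD; inconclusive means the two replicate wells gave conflicting results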
KCC2 ouabain: KCC2 (human) modulation, ouabain retest; HEK293-KCC2, thallium flux FluoZin2 fluorescence; bidirectional: low = inhibitor, high = activator; raw Tl+ flux slope (below DMSO = inhibition, above = activation) at 10 µM; shares compounds with KCC2 mod; 3,700 tested, 48% active;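 active means thallium flux slope beyond 3 SD from same-plate DMSO control mean in most replicates, usually higher, sometimes lower; inconclusive means repeat tests gave conflicting results; inactive means no significant difference from controls in most replicates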;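 further: slope of initial-normalized fluorescence between seconds 10 and 20 after thallium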
HEK counter2: counter-screen for KCC2 modulators: effect in parental HEK293 cells. shares compounds with KCC2 mod. thallium flux FluoZin-2 fluorescence slope. thallium flux slope at 10 µM. 3,700 tested, 33% active. AID 1718;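 active means thallium flux slope above the same plate's solvent-control mean plus 3 SD in both duplicate wells; inconclusive means duplicate wells that disagreed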;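 further: run without ouabain in cells lacking the KCC2 cotransporter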
Each line names hits and unclear results; the compound was inactive in the other large screens (follow-up assays come after a bar, where shown). In the library only some 4.2% were active in any assay of this set; here they are far more common.

S=c1[nH]nc(-c2ccco2)n1/N=C/C(Cl)=C/c1ccccc1	KCC2 mod 34 | KCC2 sec1 0.016 | KCC2 bumet counter 0.14 | KCC2 secondary2 inactive | HEK counter1 0.029 | KCC2 ouabain 0.067 | HEK counter2 0.015
CC(C)C[C@H](N)c1nnc(SCC(=O)Nc2ccc(Br)cc2)o1	none (no result: KCC2 mod)
COc1cccc(CNC(=O)CSc2nc(=O)n(Cc3ccncc3)c3c2CCC3)c1	none (no result: KCC2 mod)
S=c1nccc(-c2ccc(Cl)cc2)[nH]1	KCC2 mod 19.3 | KCC2 sec1 0.0101 | KCC2 bumet counter 0.0193 | KCC2 secondary2 0.0414 | HEK counter1 0.0241 | KCC2 ouabain 0.0318 | HEK counter2 0.0274
CSc1ncc(Cl)c(C(=O)C(C#N)c2nc3c(C)cc(C)cc3c(=O)[nH]2)n1 (configuration not stated)	KCC2 mod 5.05 | KCC2 sec1 inactive | KCC2 bumet counter 0.0192 | KCC2 secondary2 inactive | HEK counter1 0.0163 | KCC2 ouabain inconclusive | HEK counter2 0.0152
CCN(CC)C(=S)SCC(=O)Nc1ncc2c(n1)CC(C)(C)CC2=O	KCC2 mod 5.63 | KCC2 sec1 inactive | KCC2 bumet counter inactive | KCC2 secondary2 inactive | HEK counter1 inactive | KCC2 ouabain inactive | HEK counter2 inactive
Cn1nc(C(=O)Nc2nc3ccc(S(C)(=O)=O)cc3s2)ccc1=O	KCC2 mod 4.66 | KCC2 sec1 inactive | KCC2 bumet counter 0.0207 | KCC2 secondary2 inactive | HEK counter1 0.0132 | KCC2 ouabain inactive | HEK counter2 inconclusive
O=C(Nc1ccc(F)cc1)NC1CCCCCCC1	none (no result: KCC2 mod)
O=C(COC(=O)[C@@H]1CCCN1C(=O)c1cccs1)Nc1cccc(Cl)c1	none (no result: AI-2 QS mod, KCC2 mod, KCNQ1 block, hERG rescue, KCNQ1 pot)
Cc1cccc2cc(CN(Cc3ccccc3)C(=O)N(C)C)c(=O)[nH]c12	none (no result: KCC2 mod)
Cc1ccccc1CN1CCC(n2nccc2NC(=O)CCCc2ccccc2)CC1	none (no result: KCC2 mod)
Cc1ccc(C)c(/C=N/n2cc(-c3ccccc3)[nH]c2=S)c1	KCC2 mod 21 | KCC2 sec1 0.013 | KCC2 bumet counter 0.047 | KCC2 secondary2 inactive | HEK counter1 0.055 | KCC2 ouabain 0.041 | HEK counter2 0.014
Cc1ccc(N2C(=O)c3ccccc3NC2c2ccccc2O)cc1 (configuration not stated)	none (no result: KCC2 mod)
CC(C)[C@@H](NC(=O)C1CCC(CNC(=O)[C@H](Cc2ccccc2)NC(=O)OC(C)(C)C)CC1)C(=O)O (some centres not stated)	none (no result: KCC2 mod)
CN(C)c1ccc(/C=C/c2ccncc2)cc1	none (no result: AI-2 QS mod, Mot1-301 SUMO, KCC2 mod, KCNQ1 block, hERG rescue, KCNQ1 pot) | KCC2 sec1 0.0032 | KCC2 bumet counter -0.004 | KCC2 secondary2 0.0212 | HEK counter1 0.00313 | KCC2 ouabain 0.00583 | HEK counter2 inconclusive
Cn1ccnc1COc1ccc(C=O)cc1	none (no result: KCC2 mod)
Oc1ccccc1-c1nnc(COc2ccc(Cl)cc2Cl)o1	none
COc1ccc(-c2nc(-c3ccccc3)c(-c3cccs3)[nH]2)cc1OC	KCC2 mod -5.37 | KCC2 sec1 inactive | KCC2 bumet counter inactive | KCC2 secondary2 inactive | HEK counter1 inactive | KCC2 ouabain inactive | HEK counter2 inactive
CCCCCc1cc(=O)oc2c(C(CCN(CC)CC)c3ccc(N(C)C)cc3)c(OC)cc(OC)c12 (configuration not stated)	none
O=C(C1CCN(S(=O)(=O)c2cccc3cccnc23)CC1)N1CCN(c2ccc(Cl)cc2)CC1	KCC2 mod -3.73 | KCC2 sec1 inactive | KCC2 bumet counter inconclusive | KCC2 secondary2 inactive | HEK counter1 inactive | KCC2 ouabain inactive | HEK counter2 inactive
O=C(NC(=S)Nc1ccc2c(c1)OCCO2)c1cccc(Br)c1	KCC2 mod 37 | KCC2 sec1 inactive | KCC2 bumet counter 0.042 | KCC2 secondary2 0.043 | HEK counter1 0.046 | KCC2 ouabain 0.034 | HEK counter2 0.028
Cn1c(CSc2nc3ccccc3s2)n[nH]c1=S	none (no result: KCC2 mod) | KCC2 sec1 inconclusive | KCC2 bumet counter inactive | KCC2 secondary2 inconclusive | HEK counter1 inactive | KCC2 ouabain 0.0115 | HEK counter2 inconclusive
CSc1ccccc1NC(=S)Nc1cccc(C(F)(F)F)c1	none
CSC1=NS(=O)(=O)c2c(C)nn(C)c2S1	KCC2 mod -4 | KCC2 sec1 inactive | KCC2 bumet counter inactive | KCC2 secondary2 inactive | HEK counter1 inconclusive | KCC2 ouabain inactive | HEK counter2 inconclusive
C=CCn1c(O)c(N=NC(=S)Nc2ccc(OC)c(Cl)c2)c2ccccc21	KCC2 mod 21 | KCC2 sec1 inactive | KCC2 bumet counter 0.029 | KCC2 secondary2 inactive | HEK counter1 0.024 | KCC2 ouabain 0.028 | HEK counter2 0.016
CC1=NN(c2nc(-c3ccc(C)cc3)cs2)C(=O)C1N=Nc1cccc(O)c1 (configuration not stated)	none
COc1ccc(NC(=O)C(C)N=C2NS(=O)(=O)c3ccccc32)cc1S(N)(=O)=O (configuration not stated)	none (no result: AI-2 QS mod, KCC2 mod, KCNQ1 block, hERG rescue, KCNQ1 pot)
O=C(O)c1ccccc1-c1ccccc1C(=O)Nc1ccc(-c2nc3cc(Cl)ccc3o2)cc1	KCC2 mod -3.66 | KCC2 sec1 inactive | KCC2 bumet counter inactive | KCC2 secondary2 0.019 | HEK counter1 inactive | KCC2 ouabain 0.0118 | HEK counter2 inactive
CCOC(=O)N1CCN(C(=O)c2ccc3c(=O)n(Cc4ccccc4)c(=S)[nH]c3c2)CC1	KCC2 mod 4.61 | KCC2 sec1 inactive | KCC2 bumet counter 0.0258 | KCC2 secondary2 inactive | HEK counter1 0.012 | KCC2 ouabain 0.028 | HEK counter2 0.0112
CCOc1ccc(S(=O)(=O)n2nc(C)cc2C)c2ccccc12	none
COc1ccc(-c2nnc(SCC(=O)Nc3cc(C)on3)o2)cc1	none

Compound activity: PubChem, several laboratories
